Data set [1] can be described thus: Bioavailability in ferret. The settings on record: in vivo.
For data set [2], the target named is T1, Renin (Homo sapiens, UniProt P00797).
T1 sequence (P00797 whole entry): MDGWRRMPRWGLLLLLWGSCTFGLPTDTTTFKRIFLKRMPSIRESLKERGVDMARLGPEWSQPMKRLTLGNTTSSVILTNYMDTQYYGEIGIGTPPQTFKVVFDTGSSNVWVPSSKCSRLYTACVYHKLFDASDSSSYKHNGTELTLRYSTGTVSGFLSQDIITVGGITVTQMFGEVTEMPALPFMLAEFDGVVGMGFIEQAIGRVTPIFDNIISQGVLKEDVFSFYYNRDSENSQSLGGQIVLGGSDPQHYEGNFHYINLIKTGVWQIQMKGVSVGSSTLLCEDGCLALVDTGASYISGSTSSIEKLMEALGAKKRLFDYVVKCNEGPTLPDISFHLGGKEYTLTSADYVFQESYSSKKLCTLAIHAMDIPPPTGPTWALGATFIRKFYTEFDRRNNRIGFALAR
In kind it is cell-free, Plasma.

Data set [3] deals with Mustela putorius furo. Description: Average area under curve value dosed at 0.3 mg/kg, iv in ferrets. The note with it: ferret, in vivo.
The nature of data set [4]: Partition coefficient (logD7.4). The settings on record: octanol/water, pH 7.4.
Data set [5] in a line: Average peak plasma drug concentration after iv dose of 0.3 mg/kg in ferrets. The note with it: ferret, plasma.
A short description of data set [6]: Average peak plasma drug concentration after id dose of 10 mg/kg in ferrets(Plasma samples collected from arterial blood). The note with it: ferret, plasma (from arterial blood).
Data set [7] in a line: Partition coefficient (logD6.5). The note with it: octanol/water, pH 6.5.
Data set [8] can be described thus: (§1) Average peak plasma drug concentration after id dose of 10 mg/kg in ferrets(Plasma samples collected from portal blood). The note with it: ferret, plasma (from portal blood).
The subject of data set [9] is Mustela putorius furo. Description: (§2) Average area under curve value dosed at 10 mg/kg, id in ferrets. The arrangement: dose 10 mg/kg, route intraduodenal. In kind it is ADME, organism-based. The note with it: ferret, in vivo, other. In outline:
(§3)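 Fasted male Fitch ferrets (0.4–1.2 kg) under Inactin anesthesia (100–120 mg/kg ip), catheterized in carotid artery, jugular vein, portal vein and trachea. Single 10 mg/kg intraduodenal dose of HCl salt solution. 6 portal and 7 arterial samples taken over 180 min. Plasma drug measured by renin-inhibition bioassay with serial dilution and acetonitrile precipitation. AUC by trapezoidal integration; peak is the mean of each animal's maximum.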

Data set [10] in a line: Bioavailability in monkey (i.d. dosing). In kind it is ADME, organism-based. The note with it: in vivo. In outline:
(§4)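 Male cynomolgus monkeys (3–5 kg) salt-depleted with furosemide 5 mg/kg po on days 7 and 1 plus a low-salt diet. Fasted, pentobarbital anesthesia. Intraduodenal dose of 10 mg/kg as HCl salt solution. Portal and systemic plasma drug levels measured by bioassay. Bioavailability = dose-normalized AUCid/AUCiv ×100 (trapezoidal integration; iv fit biexponential), mean ± SEM.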

Data set [11] has as its system Mustela putorius furo. The data set is described as §2. The settings on record: ferret, in vivo, other.
Data set [12] is described as follows: as §1. The settings on record: ferret, read-out: Average peak Concn. Further details: dose 10 mg/kg, route intraduodenal. In kind it is ADME, organism-based, Mustela putorius furo. The method in brief: as §3
Data set [13] in a line: Bioavailability in monkey (dose 10 mg/kg i.d.). In kind it is ADME, organism-based. The settings on record: primates, in vivo. The method in brief:
as §4

Data set [14] has as its target T1, Renin. The experiment in a line: In vitro activity against human renin (pH 6.0).
The target in the next data set is T2, Cathepsin D (Bos taurus) (UniProt P80209).
T2 sequence (whole entry): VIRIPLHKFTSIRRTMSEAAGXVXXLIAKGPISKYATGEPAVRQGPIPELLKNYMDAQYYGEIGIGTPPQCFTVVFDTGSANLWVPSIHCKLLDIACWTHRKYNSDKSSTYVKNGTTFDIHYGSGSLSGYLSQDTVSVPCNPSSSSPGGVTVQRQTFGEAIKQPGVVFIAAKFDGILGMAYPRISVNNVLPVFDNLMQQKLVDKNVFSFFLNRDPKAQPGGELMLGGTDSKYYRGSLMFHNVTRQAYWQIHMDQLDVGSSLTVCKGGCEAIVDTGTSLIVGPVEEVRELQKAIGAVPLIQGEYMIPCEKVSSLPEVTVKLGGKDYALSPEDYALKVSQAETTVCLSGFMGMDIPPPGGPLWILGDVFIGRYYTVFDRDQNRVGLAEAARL
Description: Inhibitory activity against bovine cathepsin D at a concentration of 1 x 10e-5 M.

The target in data set [15] is T3, Cathepsin G (Homo sapiens) (UniProt P08311).
T3 sequence (whole entry): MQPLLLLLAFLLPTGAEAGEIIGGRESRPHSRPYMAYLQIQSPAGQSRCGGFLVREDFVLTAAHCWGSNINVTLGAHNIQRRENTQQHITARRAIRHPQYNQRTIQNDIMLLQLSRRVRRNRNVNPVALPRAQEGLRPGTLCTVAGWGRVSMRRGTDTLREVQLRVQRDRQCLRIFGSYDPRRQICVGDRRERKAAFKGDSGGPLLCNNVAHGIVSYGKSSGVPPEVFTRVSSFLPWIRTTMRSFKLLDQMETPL
The experiment in a line: Inhibitory activity against human cathepsin G at a concentration of 1 x 10e-5 M. In outline:
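Human leukocyte cathepsin G, assayed with N-succinyl-Ala-Ala-Pro-Phe-4-nitroanilide substrate.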

Data set [16] concerns the target T4, Gastricsin (Homo sapiens) (UniProt P20142).
T4 sequence (whole entry): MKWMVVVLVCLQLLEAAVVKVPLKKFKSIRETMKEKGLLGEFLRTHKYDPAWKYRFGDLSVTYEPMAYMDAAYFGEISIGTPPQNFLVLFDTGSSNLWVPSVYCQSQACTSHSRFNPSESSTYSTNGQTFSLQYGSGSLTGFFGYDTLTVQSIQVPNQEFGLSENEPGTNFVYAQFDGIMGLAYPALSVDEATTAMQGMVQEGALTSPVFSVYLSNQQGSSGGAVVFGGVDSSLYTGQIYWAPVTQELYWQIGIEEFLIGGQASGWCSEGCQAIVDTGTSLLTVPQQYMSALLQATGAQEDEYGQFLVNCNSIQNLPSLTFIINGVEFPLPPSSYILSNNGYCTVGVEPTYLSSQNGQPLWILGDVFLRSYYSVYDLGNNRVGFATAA
Description: Inhibitory activity against human Gastricsin at a concentration of 1 x 10e-5 M.

The target in the next data set is Pepsin A (Sus scrofa) (UniProt P00791). Description: Inhibitory activity against porcine pepsin at a concentration of 1 x 10e-5 M.
Sequence of Pepsin A (Sus scrofa) (P00791 60-385 limits assumed): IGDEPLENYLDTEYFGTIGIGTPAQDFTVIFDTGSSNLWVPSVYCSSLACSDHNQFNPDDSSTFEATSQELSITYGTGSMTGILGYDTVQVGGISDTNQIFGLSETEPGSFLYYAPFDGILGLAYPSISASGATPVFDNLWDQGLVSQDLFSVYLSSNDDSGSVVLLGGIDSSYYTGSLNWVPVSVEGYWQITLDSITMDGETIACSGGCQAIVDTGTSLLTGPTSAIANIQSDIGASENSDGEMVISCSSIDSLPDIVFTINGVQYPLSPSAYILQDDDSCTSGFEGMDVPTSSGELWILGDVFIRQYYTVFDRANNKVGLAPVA
Data set [17] has as its target Cathepsin D (Homo sapiens) (UniProt P07339). The experiment in a line: Inhibitory activity against human cathepsin D at a concentration of 1 x 10e-5 M. In outline:
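Human spleen cathepsin D, purified by hemoglobin affinity chromatography and assayed with hemoglobin substrate.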

The nature of data set [18]: Inhibitory activity against monkey plasma at pH 7.4. The note with it: Cercopithecidae.

For orientation: bioavailability means dose-corrected exposure relative to a reference, in per cent. As a reminder, the IC50 is the concentration needed to halve the response being measured. What is called logD is lipophilicity at a set pH, counting ionised and neutral species. One may read the inhibition as the percentage by which the read-out fell short of the control.

Sequence of Cathepsin D (Homo sapiens) (P07339 65-162 limits assumed): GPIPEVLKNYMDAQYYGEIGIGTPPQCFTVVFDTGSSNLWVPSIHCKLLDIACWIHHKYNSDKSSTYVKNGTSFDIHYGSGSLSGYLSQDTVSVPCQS
Sequence of Cathepsin D (Homo sapiens) (P07339 169-412 limits assumed): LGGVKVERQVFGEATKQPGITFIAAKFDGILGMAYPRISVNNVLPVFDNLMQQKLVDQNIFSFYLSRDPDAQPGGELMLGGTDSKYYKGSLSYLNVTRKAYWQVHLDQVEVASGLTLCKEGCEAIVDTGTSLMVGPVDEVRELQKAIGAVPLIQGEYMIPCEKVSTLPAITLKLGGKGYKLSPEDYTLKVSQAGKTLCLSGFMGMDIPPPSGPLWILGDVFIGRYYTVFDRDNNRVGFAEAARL

Regarding `CCCC[C@H](O[C@@H](Cc1ccccc1)C(=O)N1CCC(OCOC)CC1)C(=O)N[C@@H](CC1CCCCC1)[C@@H](O)C[C@H](NC(=O)OCCN1CCOCC1)C(C)C`, the bioavailability in [1] stood at 70%. On Renin [2], this molecule came in with a concentration for half-maximal inhibition (IC50) of 7.5 nM. Further, in the data set with Mustela putorius furo [3], the Average AUC was 258 ng·h/mL. In addition, the logD in [4] is 3.7; in [7] it was 3.6. For the same molecule, the Cmax in data set [5] was 920 ng/mL; in data set [6], 2840 ng/mL; in data set [8], 5010 ng/mL. In the data set on Mustela putorius furo [9], the “Avg AUC,” value was 363 µg/min/mL.

The molecule `COc1ccc(C[C@H](NC(=O)CC(C)(C)N)C(=O)N[C@@H](Cc2cnc[nH]2)C(=O)N[C@@H](CC2CCCCC2)[C@@H](O)[C@@H](O)CC(C)C)cc1` registered a bioavailability in [10] (cercopithecidae) of 1.7%.

`CCCC[C@H](O[C@@H](Cc1ccccc1)C(=O)N1CCC(OCOC)CC1)C(=O)N[C@@H](CC1CCCCC1)[C@@H](O)C[C@H](C(=O)NCCCn1ccnc1)C(C)C` showed a bioavailability in data set [1] of 25%. Further, the 50% inhibitory concentration (IC50) on Renin [2] came out at 3 nM. For the same molecule, the Average AUC in the data set on Mustela putorius furo [3] is 410 ng·h/mL; in the data set on Mustela putorius furo [11], 3380 ng·h/mL. Also, the logD in data set [4] and in data set [7] was 4 in each case. The Cmax in data set [5] was found to be 3390 ng/mL; in data set [6], 2790 ng/mL; in [12], 2420 ng/mL.

Turning to `CCCC[C@H](O[C@@H](Cc1ccccc1)C(=O)N1CCC(OCOC)CC1)C(=O)N[C@@H](CC1CCCCC1)[C@@H](O)[C@@H](O)CC(C)C`, the logD in data set [4] and in [7] was 4.8 in each case. The bioavailability in data set [13] turned out to be 2.5%.

The molecule `CCCCNC(=O)[C@@H](C[C@H](O)[C@H](CC1CCCCC1)NC(=O)[C@H](CCCC)N[C@@H](Cc1ccccc1)C(=O)N1CCC(OCOC)CC1)C(C)C` returned a bioavailability in data set [1] of 16%. Further, the results for the Average AUC in the data set on Mustela putorius furo [3] and in the data set on Mustela putorius furo [11] were 673 ng·h/mL and 3530 ng·h/mL, respectively. Moreover, the logD in data set [4] and in [7] was greater than 4.5 in each case. The Cmax in data set [5] was 2230 ng/mL; in data set [6], 1540 ng/mL; in [8], 3220 ng/mL. Also, at Renin [14], the IC50 was 1.8 nM.

Molecule `CCCC[C@H](N[C@@H](Cc1ccccc1)C(=O)N1CCC(OCOC)CC1)C(=O)N[C@@H](CC1CCCCC1)[C@@H](O)[C@@H](O)CC(C)C` showed a bioavailability in data set [13] of 2.9%.

For the molecule `CCCC[C@H](O[C@@H](Cc1ccccc1)C(=O)N1CCC(OCOC)CC1)C(=O)N[C@@H](CC1CCCCC1)[C@@H](O)C[C@H](C(=O)NCCCN1CCOCC1)C(C)C`, the figures for the bioavailability in data set [1] and in data set [10] (primates) were 28% and 16%, respectively. Moreover, the 50% inhibitory concentration (IC50) on Renin [2] was 2.8 nM; in [18], 1.5 nM; at Renin [14], 2.4 nM. The inhibition against Cathepsin D (Bos taurus) came to 3%; in data set [15], 0%; in data set [16], 11%; at Pepsin A (Sus scrofa) it was 13%; in data set [17] it was 6%. In the data set on Mustela putorius furo [3], this molecule displayed an Average AUC of 588 ng·h/mL. Further, the logD was found to be 4.3 in data set [4] and 3.3 in data set [7]. The Cmax in data set [5] amounted to 2110 ng/mL; in data set [6], 4830 ng/mL; in data set [8], 6010 ng/mL. For the same molecule, in the data set with Mustela putorius furo [9], the “Avg AUC,” value worked out at 391 µg/min/mL.

In turn, `CCCC[C@H](N[C@@H](Cc1ccccc1)C(=O)N1CCC(OCOC)CC1)C(=O)N[C@@H](CC1CCCCC1)[C@@H](O)C[C@H](NC(=O)OCCN(C)C)C(C)C` gave a bioavailability in data set [1] of 62%. Besides, the half-inhibitory concentration (IC50) on Renin [2] turned out to be 12 nM; against Renin [14], 1.5 nM. Moreover, the Average AUC in the data set with Mustela putorius furo [3] amounted to 245 ng·h/mL; in the data set on Mustela putorius furo [11] it was 5050 ng·h/mL. The logD in data set [4] turned out to be 4.6; in data set [7] it was 3.8. Besides, the Cmax is 930 ng/mL in data set [5], 2070 ng/mL in data set [6] and 5250 ng/mL in data set [8].

For the molecule `CCCC[C@H](O[C@@H](Cc1ccccc1)C(=O)N1CCC(OCOC)CC1)C(=O)N[C@@H](CC1CCCCC1)[C@@H](O)C[C@H](NC(=O)OCCN(C)C)C(C)C`, the bioavailability in [1] is 36%. The IC50 against Renin [2] was 8.3 nM. For the same molecule, the Average AUC came out at 232 ng·h/mL with Mustela putorius furo [3] and 2780 ng·h/mL in the data set on Mustela putorius furo [11]. Further, the pH-dependent lipophilicity (logD) in [4] is greater than 4; in data set [7] it was 3.6. The results for the Cmax in data set [5], in data set [6] and in data set [8] were 1010 ng/mL, 1190 ng/mL and 1540 ng/mL, respectively.

In the case of `CCCCNC(=O)[C@@H](C[C@H](O)[C@H](CC1CCCCC1)NC(=O)[C@H](CCCC)O[C@@H](Cc1ccccc1)C(=O)N1CCC(OCOC)CC1)C(C)C`, the logD in [4] and in data set [7] was 4.7 throughout. The molecule also returned a bioavailability in data set [13] of 2.5%.

For the molecule `CCCC[C@H](O[C@@H](Cc1ccccc1)C(=O)N1CCC(OCOC)CC1)C(=O)N[C@@H](CC1CCCCC1)[C@@H](O)C[C@H](C(=O)NCCN1CCOCC1)C(C)C`, the bioavailability in data set [1] came to 45%. Moreover, the IC50 on Renin [2] was 3.7 nM; on Renin [14], 1 nM. The results for the Average AUC with Mustela putorius furo [3] and in the data set with Mustela putorius furo [11] were 472 ng·h/mL and 7080 ng·h/mL, respectively. Also, the logD in data set [4] and in [7] was greater than 5 in each case. Besides, the Cmax amounted to 1320 ng/mL in data set [5], 2770 ng/mL in [6] and 4350 ng/mL in data set [8].

The record behind these values is ChEMBL document CHEMBL1126033, “C-terminal modifications of nonpeptide renin inhibitors: improved oral bioavailability via modification of physicochemical properties” (J Med Chem, 1992).
